According to ChEMBL document CHEMBL2346519, “Substituted indolin-2-ones as p90 ribosomal S6 protein kinase 2 (RSK2) inhibitors: Molecular docking simulation and structure-activity relationship analysis” (Bioorg Med Chem, 2013):

Legend:
[1] = target: Mitogen-activated protein kinase 9 (Homo sapiens) (UniProt P45984); assay: Inhibition of JNK2 (unknown origin) at 3 uM after 10 mins by mobility shift assay relative to control
[2] = target: T1, RAC-alpha serine/threonine-protein kinase (Homo sapiens, UniProt P31749); assay: Inhibition of AKT1 (unknown origin) at 3 uM after 10 mins by mobility shift assay relative to control
T1 sequence (P31749 whole entry): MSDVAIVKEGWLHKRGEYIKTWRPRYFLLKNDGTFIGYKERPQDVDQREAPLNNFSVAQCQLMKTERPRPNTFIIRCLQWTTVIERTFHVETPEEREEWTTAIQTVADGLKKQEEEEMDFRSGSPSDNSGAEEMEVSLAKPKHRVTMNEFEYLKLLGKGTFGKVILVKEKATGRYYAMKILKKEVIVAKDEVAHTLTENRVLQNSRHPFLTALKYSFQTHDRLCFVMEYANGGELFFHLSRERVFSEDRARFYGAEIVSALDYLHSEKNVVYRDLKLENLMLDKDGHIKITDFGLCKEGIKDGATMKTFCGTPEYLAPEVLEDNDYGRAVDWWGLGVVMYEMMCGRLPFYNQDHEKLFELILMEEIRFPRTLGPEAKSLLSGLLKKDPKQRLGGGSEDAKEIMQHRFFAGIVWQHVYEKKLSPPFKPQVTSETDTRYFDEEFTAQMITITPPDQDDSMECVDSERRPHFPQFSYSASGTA

[3] = target: Hepatocyte growth factor receptor (Homo sapiens) (UniProt P08581); assay: Inhibition of c-MET (unknown origin) at 3 uM after 10 mins by mobility shift assay relative to control
[4] = target: Tyrosine-protein kinase ABL1 (Homo sapiens) (UniProt P00519); assay: Inhibition of ABL (unknown origin) at 3 uM after 10 mins by mobility shift assay relative to control
[5] = target: Aurora kinase B (Homo sapiens) (UniProt Q96GD4); assay: Inhibition of Aurora B (unknown origin) at 3 uM after 10 mins by mobility shift assay relative to control
Sequence of Aurora kinase B (Homo sapiens) (Q96GD4 whole entry): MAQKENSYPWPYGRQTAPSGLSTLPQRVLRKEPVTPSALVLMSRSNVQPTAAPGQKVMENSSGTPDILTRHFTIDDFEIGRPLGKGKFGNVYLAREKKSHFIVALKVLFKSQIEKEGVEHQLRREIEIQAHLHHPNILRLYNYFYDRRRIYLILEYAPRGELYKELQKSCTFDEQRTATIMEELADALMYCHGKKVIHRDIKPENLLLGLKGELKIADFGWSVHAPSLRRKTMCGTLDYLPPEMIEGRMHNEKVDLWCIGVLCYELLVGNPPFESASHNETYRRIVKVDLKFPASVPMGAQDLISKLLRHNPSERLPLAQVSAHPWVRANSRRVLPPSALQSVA

[6] = target: Proto-oncogene tyrosine-protein kinase Src (Homo sapiens) (UniProt P12931); assay: Inhibition of SRC (unknown origin) at 3 uM after 10 mins by mobility shift assay relative to control
[7] = target: Vascular endothelial growth factor receptor 2 (Homo sapiens) (UniProt P35968); assay: Inhibition of KDR (unknown origin) at 3 uM after 10 mins by mobility shift assay relative to control
[8] = target: Platelet-derived growth factor receptor alpha (Homo sapiens) (UniProt P16234); assay: Inhibition of PDGFRalpha (unknown origin) at 3 uM after 10 mins by mobility shift assay relative to control
[9] = target: Serine/threonine-protein kinase pim-1 (Homo sapiens) (UniProt P11309); assay: Inhibition of PIM1 (unknown origin) at 3 uM after 10 mins by mobility shift assay relative to control
[10] = target: Tyrosine-protein kinase Lyn (Homo sapiens) (UniProt P07948); assay: Inhibition of LYNA (unknown origin) at 3 uM after 10 mins by mobility shift assay relative to control
Sequence of Tyrosine-protein kinase Lyn (Homo sapiens) (P07948 2-512 limits assumed): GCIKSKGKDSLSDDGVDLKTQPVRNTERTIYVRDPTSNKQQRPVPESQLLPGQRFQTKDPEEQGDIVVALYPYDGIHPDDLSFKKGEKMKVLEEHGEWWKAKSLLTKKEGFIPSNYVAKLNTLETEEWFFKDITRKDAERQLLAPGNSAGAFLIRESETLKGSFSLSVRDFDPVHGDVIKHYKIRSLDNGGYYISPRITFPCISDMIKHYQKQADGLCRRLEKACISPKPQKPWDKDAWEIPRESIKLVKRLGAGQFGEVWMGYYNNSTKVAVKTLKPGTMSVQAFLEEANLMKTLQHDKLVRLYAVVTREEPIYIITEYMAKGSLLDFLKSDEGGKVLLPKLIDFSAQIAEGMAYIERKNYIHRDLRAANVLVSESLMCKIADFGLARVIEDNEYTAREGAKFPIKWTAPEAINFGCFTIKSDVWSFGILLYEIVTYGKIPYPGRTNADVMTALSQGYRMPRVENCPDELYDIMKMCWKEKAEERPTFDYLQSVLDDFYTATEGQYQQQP

[11] = target: Protein kinase C alpha type (Homo sapiens) (UniProt P17252); assay: Inhibition of PKC alpha (unknown origin) using PIP2 as substrate at 3 uM after 1 hr by Kinase-Glo assay relative to control
[12] = target: Mitogen-activated protein kinase 3 (Homo sapiens) (UniProt P27361); assay: Inhibition of ERK1 (unknown origin) at 10 uM after 10 mins by mobility shift assay relative to control
Sequence of Mitogen-activated protein kinase 3 (Homo sapiens) (P27361 whole entry): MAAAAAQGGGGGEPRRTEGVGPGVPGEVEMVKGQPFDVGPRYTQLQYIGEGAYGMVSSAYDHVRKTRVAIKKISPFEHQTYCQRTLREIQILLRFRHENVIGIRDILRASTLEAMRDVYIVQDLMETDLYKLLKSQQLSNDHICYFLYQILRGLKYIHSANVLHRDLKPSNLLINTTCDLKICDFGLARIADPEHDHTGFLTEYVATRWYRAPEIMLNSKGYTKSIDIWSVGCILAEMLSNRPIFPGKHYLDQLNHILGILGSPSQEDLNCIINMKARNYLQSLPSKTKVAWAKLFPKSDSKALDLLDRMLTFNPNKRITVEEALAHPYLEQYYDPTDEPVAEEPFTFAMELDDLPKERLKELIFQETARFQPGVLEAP

[13] = target: Mitogen-activated protein kinase 9 (Homo sapiens) (UniProt P45984); assay: Inhibition of JNK2 (unknown origin) at 10 uM after 10 mins by mobility shift assay relative to control
[14] = target: T1, RAC-alpha serine/threonine-protein kinase; assay: Inhibition of AKT1 (unknown origin) at 10 uM after 10 mins by mobility shift assay relative to control
[15] = target: Ribosomal protein S6 kinase alpha-5 (Homo sapiens) (UniProt O75582); assay: Inhibition of MSK1 (unknown origin) at 10 uM after 10 mins by mobility shift assay relative to control
[16] = target: Aurora kinase B (Homo sapiens) (UniProt Q96GD4); assay: Inhibition of Aurora B (unknown origin) at 10 uM after 10 mins by mobility shift assay relative to control
[17] = target: Hepatocyte growth factor receptor (Homo sapiens) (UniProt P08581); assay: Inhibition of c-MET (unknown origin) at 10 uM after 10 mins by mobility shift assay relative to control
[18] = target: Tyrosine-protein kinase ABL1 (Homo sapiens) (UniProt P00519); assay: Inhibition of ABL (unknown origin) at 10 uM after 10 mins by mobility shift assay relative to control
[19] = target: Platelet-derived growth factor receptor alpha (Homo sapiens) (UniProt P16234); assay: Inhibition of PDGFRalpha (unknown origin) at 10 uM after 10 mins by mobility shift assay relative to control
[20] = target: Serine/threonine-protein kinase pim-1 (Homo sapiens) (UniProt P11309); assay: Inhibition of PIM1 (unknown origin) at 10 uM after 10 mins by mobility shift assay relative to control
[21] = target: Mast/stem cell growth factor receptor Kit (Homo sapiens) (UniProt P10721); assay: Inhibition of cKit (unknown origin) at 10 uM after 10 mins by mobility shift assay relative to control
[22] = target: Tyrosine-protein kinase Lyn (Homo sapiens) (UniProt P07948); assay: Inhibition of LYN-A (unknown origin) at 10 uM after 10 mins by mobility shift assay relative to control
[23] = tested on: MCF7; assay: Cytotoxicity against human MCF7 cells assessed as growth inhibition after 48 hrs by MTT assay; type: functional, cell-based; conditions: MCF7, 48 h
Outline: (§1)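 MCF-7 cells grown in DMEM plus 10% FBS and PC 3 cells in F-12K, both seeded at 5 × 10^3 per well. Cells were exposed to compounds at various concentrations for 48 h. MTT was then added for 4 h at 37 °C in 5% CO2, formazan was dissolved in DMSO, and absorbance was read at 570 nm. IC50 was taken from inhibition curves of three independent experiments and measured only where inhibition at 100 µM exceeded 50%.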

[24] = tested on: PC-3; assay: Cytotoxicity against human PC3 cells assessed as growth inhibition after 48 hrs by MTT assay; type: functional, cell-based; conditions: PC-3, 48 h; outline: as §1
[25] = target: T2, Ribosomal protein S6 kinase alpha-3 (Homo sapiens, UniProt P51812); assay: Inhibition of RSK2 (unknown origin) using AKRRRLSSLRA as substrate after 60 mins by fluorescence assay
T2 sequence (P51812 whole entry): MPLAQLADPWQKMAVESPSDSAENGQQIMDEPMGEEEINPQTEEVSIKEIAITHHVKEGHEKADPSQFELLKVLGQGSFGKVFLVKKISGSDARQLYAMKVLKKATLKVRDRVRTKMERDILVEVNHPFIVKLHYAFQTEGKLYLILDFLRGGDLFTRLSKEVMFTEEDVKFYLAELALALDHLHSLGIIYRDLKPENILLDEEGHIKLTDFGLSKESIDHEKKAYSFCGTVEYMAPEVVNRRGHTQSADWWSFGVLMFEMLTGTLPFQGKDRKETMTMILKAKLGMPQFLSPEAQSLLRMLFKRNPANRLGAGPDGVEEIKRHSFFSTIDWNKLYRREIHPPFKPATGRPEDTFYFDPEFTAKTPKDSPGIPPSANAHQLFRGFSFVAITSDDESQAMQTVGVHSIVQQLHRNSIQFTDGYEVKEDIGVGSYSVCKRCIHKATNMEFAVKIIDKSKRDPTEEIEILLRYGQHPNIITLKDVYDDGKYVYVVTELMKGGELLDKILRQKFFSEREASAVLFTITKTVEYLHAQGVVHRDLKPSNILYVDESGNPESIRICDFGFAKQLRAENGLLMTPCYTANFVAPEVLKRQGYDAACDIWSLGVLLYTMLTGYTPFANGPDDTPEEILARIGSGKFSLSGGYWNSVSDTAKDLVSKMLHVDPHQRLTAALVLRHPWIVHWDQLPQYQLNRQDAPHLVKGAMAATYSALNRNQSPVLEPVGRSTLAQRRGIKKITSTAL

[26] = target: T2, Ribosomal protein S6 kinase alpha-3; assay: Inhibition of RSK2 (unknown origin) using AKRRRLSSLRA as substrate at 10 uM after 60 mins by fluorescence assay relative to control
[27] = target: Protein kinase C alpha type (Homo sapiens) (UniProt P17252); assay: Inhibition of PKC alpha (unknown origin) using PIP2 as substrate at 10 uM after 1 hr by Kinase-Glo assay relative to control
[28] = target: Ribosomal protein S6 kinase beta-1 (Homo sapiens) (UniProt P23443); assay: Inhibition of p70S6K (unknown origin) at 10 uM after 10 mins by mobility shift assay relative to control
[29] = target: T3, Mitogen-activated protein kinase 14 (Homo sapiens, UniProt Q16539); assay: Inhibition of p38alpha (unknown origin) after 10 mins by mobility shift assay
T3 sequence (Q16539 whole entry): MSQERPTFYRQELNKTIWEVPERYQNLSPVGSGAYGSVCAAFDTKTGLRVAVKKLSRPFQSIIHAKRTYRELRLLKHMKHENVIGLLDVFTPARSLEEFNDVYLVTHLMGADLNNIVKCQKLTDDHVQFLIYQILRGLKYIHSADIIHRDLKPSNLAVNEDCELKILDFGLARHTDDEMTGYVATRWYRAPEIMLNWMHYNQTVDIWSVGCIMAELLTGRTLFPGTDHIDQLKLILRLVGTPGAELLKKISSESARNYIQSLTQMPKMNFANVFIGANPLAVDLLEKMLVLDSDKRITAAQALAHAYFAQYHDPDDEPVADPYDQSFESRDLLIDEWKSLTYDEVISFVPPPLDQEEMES

[30] = target: T1, RAC-alpha serine/threonine-protein kinase; assay: Inhibition of AKT1 (unknown origin) after 10 mins by mobility shift assay
[31] = target: T3, Mitogen-activated protein kinase 14; conditions: 3 uM
[32] = target: Mitogen-activated protein kinase 3 (Homo sapiens) (UniProt P27361); conditions: 3 uM
[33] = target: Glycogen synthase kinase-3 beta (Homo sapiens) (UniProt P49841); conditions: 3 uM
Sequence of Glycogen synthase kinase-3 beta (Homo sapiens) (P49841 whole entry, looked up): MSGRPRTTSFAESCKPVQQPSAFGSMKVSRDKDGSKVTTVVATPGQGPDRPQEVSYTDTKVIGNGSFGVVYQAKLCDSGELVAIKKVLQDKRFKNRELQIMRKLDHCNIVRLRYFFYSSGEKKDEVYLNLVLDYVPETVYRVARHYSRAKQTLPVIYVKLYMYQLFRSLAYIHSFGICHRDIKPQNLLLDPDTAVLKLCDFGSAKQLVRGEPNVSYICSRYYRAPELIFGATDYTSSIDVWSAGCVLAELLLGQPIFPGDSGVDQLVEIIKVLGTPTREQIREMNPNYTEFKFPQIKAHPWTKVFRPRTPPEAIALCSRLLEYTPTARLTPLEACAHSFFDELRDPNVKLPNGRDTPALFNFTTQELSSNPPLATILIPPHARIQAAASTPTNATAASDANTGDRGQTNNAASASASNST

[34] = target: Ribosomal protein S6 kinase alpha-5 (Homo sapiens) (UniProt O75582); conditions: 3 uM
[35] = target: Fibroblast growth factor receptor 1 (Homo sapiens) (UniProt P11362); conditions: 3 uM
[36] = target: Fibroblast growth factor receptor 3 (Homo sapiens) (UniProt P22607); conditions: 3 uM
Sequence of Fibroblast growth factor receptor 3 (Homo sapiens) (P22607 23-806 limits assumed): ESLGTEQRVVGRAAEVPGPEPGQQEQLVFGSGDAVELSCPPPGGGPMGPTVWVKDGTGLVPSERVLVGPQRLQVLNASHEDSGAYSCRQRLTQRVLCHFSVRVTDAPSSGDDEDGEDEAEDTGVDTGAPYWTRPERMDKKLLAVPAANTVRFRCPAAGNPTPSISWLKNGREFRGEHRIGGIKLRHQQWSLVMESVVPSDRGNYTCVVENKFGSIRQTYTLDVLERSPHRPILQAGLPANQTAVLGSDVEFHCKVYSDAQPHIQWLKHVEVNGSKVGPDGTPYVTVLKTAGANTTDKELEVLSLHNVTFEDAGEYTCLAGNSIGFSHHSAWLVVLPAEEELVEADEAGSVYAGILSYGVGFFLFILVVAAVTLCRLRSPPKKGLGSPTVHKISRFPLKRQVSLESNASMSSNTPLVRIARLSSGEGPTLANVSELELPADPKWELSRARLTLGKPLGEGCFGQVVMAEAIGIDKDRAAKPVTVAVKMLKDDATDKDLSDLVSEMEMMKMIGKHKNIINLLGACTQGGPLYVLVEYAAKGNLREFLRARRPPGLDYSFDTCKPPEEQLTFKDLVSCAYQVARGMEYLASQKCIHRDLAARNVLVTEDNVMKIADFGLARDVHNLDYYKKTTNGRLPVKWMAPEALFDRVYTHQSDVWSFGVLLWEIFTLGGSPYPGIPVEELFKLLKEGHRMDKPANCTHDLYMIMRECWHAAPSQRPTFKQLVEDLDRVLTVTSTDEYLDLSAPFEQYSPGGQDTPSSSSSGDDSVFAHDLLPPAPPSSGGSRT

[37] = target: Mast/stem cell growth factor receptor Kit (Homo sapiens) (UniProt P10721); conditions: 3 uM
[38] = target: Tyrosine-protein kinase Lck (Homo sapiens) (UniProt P06239); conditions: 3 uM
[39] = target: Ribosomal protein S6 kinase beta-1 (Homo sapiens) (UniProt P23443); conditions: 3 uM
[40] = target: T2, Ribosomal protein S6 kinase alpha-3; conditions: 3 uM
[41] = target: T3, Mitogen-activated protein kinase 14; conditions: 10 uM
[42] = target: Glycogen synthase kinase-3 beta (Homo sapiens) (UniProt P49841); conditions: 10 uM
[43] = target: Proto-oncogene tyrosine-protein kinase Src (Homo sapiens) (UniProt P12931); conditions: 10 uM
[44] = target: Vascular endothelial growth factor receptor 2 (Homo sapiens) (UniProt P35968); conditions: 10 uM
[45] = target: Fibroblast growth factor receptor 1 (Homo sapiens) (UniProt P11362); conditions: 10 uM
[46] = target: Fibroblast growth factor receptor 3 (Homo sapiens) (UniProt P22607); conditions: 10 uM
[47] = target: Tyrosine-protein kinase Lck (Homo sapiens) (UniProt P06239); conditions: 10 uM
[48] = target: 3-phosphoinositide-dependent protein kinase 1 (Homo sapiens) (UniProt O15530); assay: Inhibition of PDK1 (unknown origin) at 3 uM after 10 mins by mobility shift assay relative to control
[49] = target: 3-phosphoinositide-dependent protein kinase 1 (Homo sapiens) (UniProt O15530); assay: Inhibition of PDK1 (unknown origin) at 10 uM after 10 mins by mobility shift assay relative to control

Compound: O=C1Nc2ccccc2/C1=C/c1c[nH]nc1-c1ccccc1[N+](=O)[O-]
- inhibition [1]: 36%
- inhibition [2]: 7.8%
- inhibition [3]: 12%
- inhibition [4]: 43%
- inhibition [5]: 25%
- inhibition [6]: 30%
- inhibition [7]: 39%
- inhibition [8]: 20%
- inhibition [9]: 4.2%
- inhibition [10]: 25%
- inhibition [11]: 4.4%
- inhibition [12]: 57%
- inhibition [13]: 71%
- inhibition [14]: 8.3%
- inhibition [15]: 33%
- inhibition [16]: 34%
- inhibition [17]: 16%
- inhibition [18]: 67%
- inhibition [19]: 38%
- inhibition [20]: 4.7%
- inhibition [21]: 64%
- inhibition [22]: 49%
- IC50 [23]: 14800 nM
- IC50 [24]: 9320 nM
- IC50 [25]: 500 nM
- inhibition [26]: 93.4%
- inhibition [27]: 13%
- inhibition [28]: 71%
- IC50 [29]: 11 nM
- IC50 [30]: 11 nM
- inhibition [31]: 19%
- inhibition [32]: 31%
- inhibition [33]: 37%
- inhibition [34]: 31%
- inhibition [35]: 44%
- inhibition [36]: 44%
- inhibition [37]: 55%
- inhibition [38]: 31%
- inhibition [39]: 44%
- inhibition [40]: 61%
- inhibition [41]: 27%
- inhibition [42]: 40%
- inhibition [43]: 55%
- inhibition [44]: 65%
- inhibition [45]: 65%
- inhibition [46]: 65%
- inhibition [47]: 55%
- inhibition [48]: 6.7%
- inhibition [49]: 6.2%
